Read-outs that look alike come from different tables or passages of the source.
Columns and labels:
rats = details: ref Freitas et al., 2016; cited from earlier work
[1] = system: C57BL/6J mice; β2 and α6 WT and KO mice; assay: Formalin test; format: in vivo
[2] = system: C57BL/6J mice; β2 and α6 WT and KO mice; assay: Conditioned place preference; format: in vivo
Outline: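 Three-chamber place conditioning in β2 and α6 WT and KO mice (C57BL/6J background, 8–10/group). Day 1: 5 min confinement to the middle chamber, then 15 min free access. Test compound (0.05 mg/kg s.c.) or vehicle given over three conditioning days, sessions 4 h apart, paired chamber randomized. Day 5: drug-free 15 min test. Score = drug-paired-side time on test day minus baseline.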

ICR mice [3] = assay: Tail-flick test; format: in vivo
Outline: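 ICR mice (6/group) injected s.c. with test compound (0.001, 0.01, 0.1, 0.5 mg/kg) or saline; tail-flick latency tested at 5, 10, 15, 30, 60 and 120 min. Pre-treatment control latency 2–4 sec; 10 sec cutoff. %MPE = (test−control)/(10−control)×100.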

[4] = biological target: low sensitivity α4(3)β2(2) nAChR (Homo sapiens, UniProt P17787+P43681); assay: Two-electrode voltage clamp in Xenopus oocytes, LS α4β2; format: cell-based
low sensitivity α4(3)β2(2) nAChR, sequence (P17787 26-502): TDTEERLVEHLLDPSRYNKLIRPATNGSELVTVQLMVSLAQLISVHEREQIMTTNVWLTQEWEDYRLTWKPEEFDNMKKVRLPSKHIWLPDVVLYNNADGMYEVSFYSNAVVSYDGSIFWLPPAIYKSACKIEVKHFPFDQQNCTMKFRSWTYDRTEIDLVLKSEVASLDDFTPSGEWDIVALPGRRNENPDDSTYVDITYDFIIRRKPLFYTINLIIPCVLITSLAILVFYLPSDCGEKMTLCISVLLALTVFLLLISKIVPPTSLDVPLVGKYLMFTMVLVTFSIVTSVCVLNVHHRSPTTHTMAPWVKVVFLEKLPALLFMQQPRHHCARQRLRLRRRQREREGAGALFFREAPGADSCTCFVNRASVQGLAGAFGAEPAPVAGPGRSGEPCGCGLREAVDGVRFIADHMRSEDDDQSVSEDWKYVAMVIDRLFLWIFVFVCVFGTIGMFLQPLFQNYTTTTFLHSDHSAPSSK
low sensitivity α4(3)β2(2) nAChR, sequence (P43681 29-627 limits assumed): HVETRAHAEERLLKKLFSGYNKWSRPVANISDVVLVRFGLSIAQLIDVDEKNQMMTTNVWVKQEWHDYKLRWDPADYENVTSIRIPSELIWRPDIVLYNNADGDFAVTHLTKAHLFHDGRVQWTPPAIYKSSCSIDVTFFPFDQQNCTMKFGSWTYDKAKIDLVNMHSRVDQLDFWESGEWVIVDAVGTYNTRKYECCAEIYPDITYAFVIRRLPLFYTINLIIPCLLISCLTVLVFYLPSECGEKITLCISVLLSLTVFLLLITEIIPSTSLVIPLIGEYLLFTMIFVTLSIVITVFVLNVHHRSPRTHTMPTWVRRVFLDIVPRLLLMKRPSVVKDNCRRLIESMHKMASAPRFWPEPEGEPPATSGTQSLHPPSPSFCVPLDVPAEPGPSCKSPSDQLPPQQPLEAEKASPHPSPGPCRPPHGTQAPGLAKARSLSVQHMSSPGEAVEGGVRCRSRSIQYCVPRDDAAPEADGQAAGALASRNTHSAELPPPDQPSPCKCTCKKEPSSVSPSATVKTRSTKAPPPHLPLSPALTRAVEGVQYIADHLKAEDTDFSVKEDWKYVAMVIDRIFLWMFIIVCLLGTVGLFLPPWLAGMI
low sensitivity α4(3)β2(2) nAChR, sequence (P43681 29-627 limits assumed): as above
Outline: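 LS α4β2 nAChR (human, cRNA in Xenopus oocytes) clamped at −60 mV, 24°C, with Ringer's (pH 7.2, 1 μM atropine) at 2 ml/min. Varying test compound concentrations applied for 12 s, then 181 s washout. Peak currents and net charge normalized to same-cell 100 μM ACh controls, then adjusted to ACh maximum determined separately; at least four oocytes.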

[5] = biological target: high sensitivity α4(2)β2(3) nAChR (Homo sapiens, UniProt P17787+P43681); assay: Two-electrode voltage clamp in Xenopus oocytes, HS α4β2; format: cell-based
high sensitivity α4(2)β2(3) nAChR, sequence (P17787 26-502): as the sequence (P17787 26-502) above
high sensitivity α4(2)β2(3) nAChR, sequence (P43681 29-627 limits assumed): as the sequence (P43681 29-627 limits assumed) above
high sensitivity α4(2)β2(3) nAChR, sequence (P17787 26-502): as the sequence (P17787 26-502) above
Outline: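 Human HS α4β2 nAChR from in vitro–transcribed cRNA in Xenopus oocytes. Two-electrode clamp at −60 mV, 24°C, in Ringer's (pH 7.2, 1 μM atropine) perfused at 2 ml/min. Test compound over a concentration range as 12 s applications with 181 s washout. Peak current and net charge taken relative to same-cell 10 μM ACh controls, then scaled to ACh maximum from separate experiments; ≥4 oocytes.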

C57BL/6J mice = assay: Hot-plate test; format: in vivo; details: 0.5 mg/kg s.c., 5-120 min
Outline: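 Hot plate held at 55.0 °C, with mice confined in a 10 cm glass cylinder. Two control latencies were taken at least 10 min apart. Latency was scored at a jump or at licking of the front or hind paws. Mice (n=6/group) received saline or test compound 0.5 mg/kg s.c. and were tested at 5, 10, 15, 30, 60 and 120 min. %MPE = ((test−control)/(40−control)) × 100.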

[6] = system: C57BL/6J mice; β2 WT and KO mice; assay: Body temperature; format: in vivo; details: 0.5 mg/kg s.c.
Outline: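 Mixed-sex β2 WT and KO mice on a C57BL/6J background, 8/group, given saline or test compound 0.5 mg/kg s.c. Rectal temperature read by thermistor probe inserted 24 mm, just before and at set times after injection. Change from pre-treatment reading computed per mouse; room temperature 21–24°C.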

ICR mice [7] = assay: Hot-plate test; format: in vivo
Outline: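 Hot plate at 55.0 °C, mouse confined in a 10 cm glass cylinder. Two control latencies taken ≥10 min apart; endpoint is a jump or paw lick. ICR mice (6/group) given test compound s.c. (0.001–0.5 mg/kg) or saline and tested 5–120 min post-dose. %MPE = (test−control)/(40−control)×100.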

[8] = C57BL/6J mice, 0.5 mg/kg s.c., pretreatment 5, 15, 30, 60 min
[9] = α6 WT and KO mice, 0.5 mg/kg s.c., 15 min pretreatment
[10] = β2 WT mice, 0.5 mg/kg s.c., 15 min pretreatment
[11] = 0.001 mg/kg s.c., 5 min after injection
[12] = 0.001 mg/kg s.c., 10 min after injection
[13] = 0.001 mg/kg s.c., 15 min after injection
[14] = 0.001 mg/kg s.c., 30 min after injection
[15] = 0.001 mg/kg s.c., 60 min after injection
[16] = 0.001 mg/kg s.c., 120 min after injection
[17] = 0.01 mg/kg s.c., 5 min after injection
[18] = 0.01 mg/kg s.c., 10 min after injection
[19] = 0.01 mg/kg s.c., 15 min after injection
[20] = 0.01 mg/kg s.c., 30 min after injection
[21] = 0.01 mg/kg s.c., 60 min after injection
[22] = 0.01 mg/kg s.c., 120 min after injection
[23] = 0.1 mg/kg s.c., 5 min after injection
[24] = 0.1 mg/kg s.c., 10 min after injection
[25] = 0.1 mg/kg s.c., 15 min after injection
[26] = 0.1 mg/kg s.c., 30 min after injection
[27] = 0.1 mg/kg s.c., 60 min after injection
[28] = 0.1 mg/kg s.c., 120 min after injection
[29] = 0.5 mg/kg s.c., 5 min after injection
[30] = 0.5 mg/kg s.c., 10 min after injection
[31] = 0.5 mg/kg s.c., 15 min after injection
[32] = 0.5 mg/kg s.c., 30 min after injection
[33] = 0.5 mg/kg s.c., 60 min after injection
[34] = 0.5 mg/kg s.c., 120 min after injection
[35] = α4(3)β2(2), normalized to the maximum ACh responses
[36] = α4(2)β2(3), normalized to the maximum ACh responses

In the case of `Ic1cncc(OC[C@@H]2CCN2)c1` [5IA, 5-Iodo-A-85380], the “Intracranial self-stimulation (ICSS) (in words)” value (rats) is given as “dose-dependently produced facilitated intracranial self-stimulation (ICSS)”, the “Paw licking, formalin test phase I, time course (in words)” value [1, 8] is given as “significant effects of 5IA treatment at 5, 15, 30, and 60 min in phase I” and the “Paw licking, formalin test phase II, time course (in words)” value [1, 8] is given as “significant differences observed at only 5 and 15 minutes”. For the same molecule, the “Paw licking, formalin test, dose-response (in words)” value ([1]; C57BL/6J mice, 0.01, 0.1, 0.5 mg/kg s.c., 15 min pretreatment, vs vehicle) was “significant attenuation of paw licking responses at 0.1 and 0.5 mg/kg”, the “Paw licking, formalin test phase I (in words)” value [1, 9] was “completely blocked the paw licking behavior in both α6 WT and KO mice in phase I” and the “Paw licking, formalin test phase II (in words)” value [1, 9] was “only partially inhibited it in phase II”. For the same molecule, the “Paw licking, formalin test phase I (in words)” value [1, 10] was “significantly attenuated paw licking time in phase I”, the “Paw licking, formalin test phase II (in words)” value [1, 10] was “partially decreased paw licking time in phase II” and the “Conditioned place preference, dose-response (in words)” value ([2]; C57BL/6J mice, 0.01, 0.05, 0.1, 0.5 or 1 mg/kg s.c.) was “significant 5IA induced-CPP at 0.05 and 0.1 mg/kg, but not at 0.01, 0.5, and 1 mg/kg”. The “Conditioned place preference, α6 WT vs KO (in words)” value ([2]; α6 WT and KO mice, 0.05 mg/kg s.c.) was “no significant difference in 5IA-induced CPP between α6 WT and KO mice”, the “Conditioned place preference (in words)” value ([2]; β2 KO mice, 0.05 mg/kg s.c.) was “significantly abolished in β2 KO mice” and the “Conditioned place preference (in words)” value ([2]; β2 WT mice, 0.05 mg/kg s.c.) was “significant CPP in comparison to their vehicle counterparts”. The “Antinociceptive response, tail-flick test” value (ICR mice [3]; [11]) was 2 ± 2 % MPE, the “Antinociceptive response, tail-flick test” value (ICR mice [3]; [12]) was 3 ± 1 % MPE and the “Antinociceptive response, tail-flick test” value (ICR mice [3]; [13]) was 3 ± 2 % MPE. The “Antinociceptive response, tail-flick test” value (ICR mice [3]; [14]) was 0 ± 0 % MPE, the “Antinociceptive response, tail-flick test” value (ICR mice [3]; [15]) was 1 ± 1 % MPE and the “Antinociceptive response, tail-flick test” value (ICR mice [3]; [16]) was 4 ± 2 % MPE. The “Antinociceptive response, tail-flick test” value (ICR mice [3]; [17]) was 1 ± 1 % MPE, the “Antinociceptive response, tail-flick test” value (ICR mice [3]; [18]) was 2 ± 1 % MPE and the “Antinociceptive response, tail-flick test” value (ICR mice [3]; [19]) was 2 ± 1 % MPE. The “Antinociceptive response, tail-flick test” value (ICR mice [3]; [20]) was 2 ± 2 % MPE, the “Antinociceptive response, tail-flick test” value (ICR mice [3]; [21]) was 1 ± 1 % MPE and the “Antinociceptive response, tail-flick test” value (ICR mice [3]; [22]) was 1 ± 1 % MPE. For the same molecule, the “Antinociceptive response, tail-flick test” value (ICR mice [3]; [23]) was 0 ± 0 % MPE, the “Antinociceptive response, tail-flick test” value (ICR mice [3]; [24]) was 3 ± 1 % MPE and the “Antinociceptive response, tail-flick test” value (ICR mice [3]; [25]) was 3 ± 1 % MPE. The “Antinociceptive response, tail-flick test” value (ICR mice [3]; [26]) was 6 ± 4 % MPE, the “Antinociceptive response, tail-flick test” value (ICR mice [3]; [27]) was 3 ± 2 % MPE and the “Antinociceptive response, tail-flick test” value (ICR mice [3]; [28]) was 5 ± 2 % MPE. The “Antinociceptive response, tail-flick test” value (ICR mice [3]; [29]) was 10 ± 4 % MPE, the “Antinociceptive response, tail-flick test” value (ICR mice [3]; [30]) was 4 ± 3 % MPE and the “Antinociceptive response, tail-flick test” value (ICR mice [3]; [31]) was 11 ± 4 % MPE. The “Antinociceptive response, tail-flick test” value (ICR mice [3]; [32]) was 7 ± 4 % MPE, the “Antinociceptive response, tail-flick test” value (ICR mice [3]; [33]) was 6 ± 3 % MPE and the “Antinociceptive response, tail-flick test” value (ICR mice [3]; [34]) was 7 ± 3 % MPE. The “Effect on acute thermal antinociception, tail-flick test (in words)” value (ICR mice [3]; 0.001-0.5 mg/kg s.c., 5-120 min, Dunnett's post hoc) was “no significant effects of dose at any of the observed time points”, the “Efficacy (in words)” value ([4]; low sensitivity α4(3)β2(2)) was “very low efficacy” and the EC50 ([4]; read-out: Net Charge EC50, α4(3)β2(2)) was 25 ± 14 nM. The EC50 ([4]; read-out: Peak Currents EC50, α4(3)β2(2)) was 37 ± 6.3 nM, the “Net Charge Imax” value [4, 35] was 0.22 ± 0.04 and the “Peak Currents Imax” value [4, 35] was 0.22 ± 0.1. For the same molecule, the “Effect on current duration (in words)” value ([5]; HS α4β2 receptors) was “prolonged the currents”, the “Efficacy (in words)” value ([5]; high sensitivity α4(2)β2(3)) was “full agonist” and the EC50 ([5]; read-out: Net Charge EC50, α4(2)β2(3)) was 62 ± 11 nM. For the same molecule, the EC50 ([5]; read-out: Peak Currents EC50, α4(2)β2(3)) was 42 ± 2 nM, the “Net Charge Imax” value [5, 36] was 3.0 ± 0.18 and the “Peak Currents Imax” value [5, 36] was 1.3 ± 0.02. The “Effect on acute thermal antinociception, hot plate test (in words)” value (C57BL/6J mice) was “no significant effect of 5IA on acute thermal antinociception in the hot plate or tail-flick test”, the “Body temperature, time course (in words)” value ([6]; C57BL/6J mice, vs vehicle) was “significant reductions in body temperature in comparison to their vehicle controls at 15-, 30- and 60-min” and the “Hypothermic effect in β2 KO vs WT mice (in words)” value ([6]; β2 WT and KO mice) was “significantly abolished in β2 KO mice”. For the same molecule, the “Antinociceptive response, hot-plate test” value (ICR mice [7]; [11]) was 8 ± 3 % MPE, the “Antinociceptive response, hot-plate test” value (ICR mice [7]; [12]) was 10 ± 3 % MPE and the “Antinociceptive response, hot-plate test” value (ICR mice [7]; [13]) was 10 ± 5 % MPE. The “Antinociceptive response, hot-plate test” value (ICR mice [7]; [14]) was 4 ± 3 % MPE, the “Antinociceptive response, hot-plate test” value (ICR mice [7]; [15]) was 8 ± 5 % MPE and the “Antinociceptive response, hot-plate test” value (ICR mice [7]; [16]) was 11 ± 5 % MPE. For the same molecule, the “Antinociceptive response, hot-plate test” value (ICR mice [7]; [17]) was 9 ± 3 % MPE, the “Antinociceptive response, hot-plate test” value (ICR mice [7]; [18]) was 7 ± 3 % MPE and the “Antinociceptive response, hot-plate test” value (ICR mice [7]; [19]) was 7 ± 3 % MPE. The “Antinociceptive response, hot-plate test” value (ICR mice [7]; [20]) was 5 ± 3 % MPE, the “Antinociceptive response, hot-plate test” value (ICR mice [7]; [21]) was 13 ± 6 % MPE and the “Antinociceptive response, hot-plate test” value (ICR mice [7]; [22]) was 5 ± 3 % MPE. For the same molecule, the “Antinociceptive response, hot-plate test” value (ICR mice [7]; [23]) was 7 ± 2 % MPE, the “Antinociceptive response, hot-plate test” value (ICR mice [7]; [24]) was 6 ± 3 % MPE and the “Antinociceptive response, hot-plate test” value (ICR mice [7]; [25]) was 3 ± 2 % MPE. The “Antinociceptive response, hot-plate test” value (ICR mice [7]; [26]) was 0 ± 0 % MPE, the “Antinociceptive response, hot-plate test” value (ICR mice [7]; [27]) was 8 ± 4 % MPE and the “Antinociceptive response, hot-plate test” value (ICR mice [7]; [28]) was 14 ± 6 % MPE. For the same molecule, the “Antinociceptive response, hot-plate test” value (ICR mice [7]; [29]) was 17 ± 5 % MPE, the “Antinociceptive response, hot-plate test” value (ICR mice [7]; [30]) was 11 ± 8 % MPE and the “Antinociceptive response, hot-plate test” value (ICR mice [7]; [31]) was 18 ± 9 % MPE. For the same molecule, the “Antinociceptive response, hot-plate test” value (ICR mice [7]; [32]) was 10 ± 6 % MPE, the “Antinociceptive response, hot-plate test” value (ICR mice [7]; [33]) was 11 ± 7 % MPE and the “Antinociceptive response, hot-plate test” value (ICR mice [7]; [34]) was 11 ± 4 % MPE. For the same molecule, the “Effect on acute thermal antinociception, hot plate test (in words)” value (ICR mice [7]; 0.001-0.5 mg/kg s.c., 5-120 min) was “no significant effect of 5IA on acute thermal antinociception in the hot plate test”.

Reference: publication PMC9817006 (Journal of psychopharmacology (Oxford, England), 2022)
